The text below walks through data of ChEMBL document CHEMBL3085681, “Synthesis of novel 1,2,3-triazole based benzoxazolinones: their TNF-α based molecular docking with in-vivo anti-inflammatory, antinociceptive activities and ulcerogenic risk evaluation” (Eur J Med Chem, 2013).

The subject of data set [1] is Rattus norvegicus. Description: Antiinflammatory activity in albino Wistar rat assessed as inhibition of carrageenan-induced hind paw edema at 0.05 mmol/kg, po administered 1 hr prior to carrageenan challenge measured after 5 hrs by plethysmometric analysis relative to control. The class given is functional. In a few lines:
(§1)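 Oedema raised by s.c. injection of 0.1 ml of freshly prepared 1% carrageenan in saline into the right hind paw. Test agents given orally at 0.05 mmol/kg, 1 h before carrageenan; saline vehicle control. Paw volume read by plethysmometer at 3 h and 5 h.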

For data set [2], the system named is Rattus norvegicus. Description: Antinociceptive activity in albino Wistar rat assessed as thermal-stimulus induced tail flick latency at 0.05 mmol/kg, po after 120 mins (reference value: 2.38 +/- 0.11 mins). The class given is functional.
In data set [3] the test system is Rattus norvegicus. In words: Ulcerogenicity in albino Wistar rat assessed as gastric superficial mucosal damage at 0.15 mmol/kg, po by hematoxylin and eosin staining-based assay. The class given is toxicity, organism-based, Stomach. As to conditions: in vivo.
The subject of data set [4] is Rattus norvegicus. Description: Ulcerogenicity in albino Wistar rat assessed as gastric muscular layer damage at 0.15 mmol/kg, po by hematoxylin and eosin staining-based assay. As to conditions: in vivo. The class given is toxicity, organism-based, Stomach.
In data set [5] the test system is Rattus norvegicus. In words: Antinociceptive activity in albino Wistar rat assessed as thermal-stimulus induced tail flick latency at 0.05 mmol/kg, po after 60 mins (reference value: 2.54 +/- 0.05 mins). The class given is functional.
In data set [6] the target is T1, Prostaglandin G/H synthase 2 (Homo sapiens, UniProt P35354).
T1 sequence (P35354 whole entry): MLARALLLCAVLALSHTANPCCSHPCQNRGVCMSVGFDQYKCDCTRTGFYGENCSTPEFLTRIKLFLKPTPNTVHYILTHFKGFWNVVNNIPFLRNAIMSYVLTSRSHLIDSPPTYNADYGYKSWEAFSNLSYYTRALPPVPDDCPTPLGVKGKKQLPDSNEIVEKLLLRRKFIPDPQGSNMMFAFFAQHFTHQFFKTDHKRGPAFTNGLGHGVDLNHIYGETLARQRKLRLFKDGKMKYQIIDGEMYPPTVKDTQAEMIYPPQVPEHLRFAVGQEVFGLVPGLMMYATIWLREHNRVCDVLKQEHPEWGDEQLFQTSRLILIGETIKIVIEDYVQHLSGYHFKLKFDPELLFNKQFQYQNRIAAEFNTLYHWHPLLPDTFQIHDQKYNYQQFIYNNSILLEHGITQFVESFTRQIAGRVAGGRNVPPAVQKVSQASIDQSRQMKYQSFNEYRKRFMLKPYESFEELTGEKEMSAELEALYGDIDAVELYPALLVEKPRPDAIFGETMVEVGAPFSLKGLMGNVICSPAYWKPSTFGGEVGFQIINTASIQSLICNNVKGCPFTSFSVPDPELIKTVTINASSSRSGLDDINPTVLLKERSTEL
Description: Inhibition of human recombinant COX2 expressed in insect cell expression system using TMPD and arachidonic acid as substrate incubated for 1 min prior to substrate addition by spectrophotometry.

Data set [7] deals with Rattus norvegicus. In words: Antiinflammatory activity in albino Wistar rat assessed as inhibition of carrageenan-induced hind paw edema at 0.05 mmol/kg, po administered 1 hr prior to carrageenan challenge measured after 3 hrs by plethysmometric analysis relative to control. Format: functional. In a few lines:
as §1

Data set [8] relates to Rattus norvegicus. In words: Antinociceptive activity in albino Wistar rat assessed as thermal-stimulus induced tail flick latency at 0.05 mmol/kg, po after 30 mins (reference value: 2.22 +/- 0.20 mins). Format: functional.
In data set [9] the target is Prostaglandin G/H synthase 1 (Homo sapiens, UniProt P23219). Description: Inhibition of COX1 (unknown origin).
For data set [10], the system named is Rattus norvegicus. Description: Ulcerogenicity in albino Wistar rat assessed as gastric deep mucosal damage at 0.15 mmol/kg, po by hematoxylin and eosin staining-based assay. Format: toxicity, organism-based, Stomach. As to conditions: in vivo.
Data set [11] has as its system Rattus norvegicus. In words: Ulcerogenicity in albino Wistar rat assessed as gastric surface epithelial damage at 0.15 mmol/kg, po by hematoxylin and eosin staining-based assay. Format: toxicity, organism-based, Stomach. Conditions: in vivo.
The species entered for data set [12] is Homo sapiens. Description: Selectivity index, ratio of IC50 for COX1 (unknown origin) to IC50 for human recombinant COX2.
The subject of data set [13] is Rattus norvegicus. In words: Antiinflammatory activity in albino Wistar rat assessed as inhibition of carrageenan-induced hind paw edema at 0.05 mmol/kg, po administered 1 hr prior to carrageenan challenge by plethysmometric analysis. Format: functional, organism-based. As to conditions: TDE = time-dependent effect. The method in brief: as §1
Data set [14] is described as follows: Antiinflammatory activity in macrophages (unknown origin) assessed as inhibition of TNF-alpha secretion incubated for 2 hrs by ELISA relative to control. Format: functional, Macrophage. The method in brief: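 Macrophages grown in RPMI 1640 with 10% FBS, glutamine and penicillin/streptomycin, plated at 2 × 10^6 cells/mL. Pre-treated with cytochalasin D (2.5 µM per 10^6 cells) for 30 min, kept on throughout. Cells exposed to varying compound concentrations. TNF-α in supernatants measured by sandwich ELISA with TMB read at 450 nm, quantified against the kit standard.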

The subject of data set [15] is Mus musculus. In words: Antinociceptive activity in mouse assessed as inhibition of acetic acid-induced writhing at 0.05 mmol/kg, po administered 30 mins prior to acetic acid-challenge measured after 20 mins relative to control. Format: functional. The method in brief: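 Writhing in mice by the Koster method. Six animals per group, compound given orally at 0.05 mmol/kg 30 min before i.p. 0.6% (v/v) acetic acid (80 mg/kg). Total writhes counted over 20 min after acetic acid injection.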

The structures appear in SMILES notation. The source made the active and inactive calls. The calls are words filed in the database; no cut-off is given here.

Prostaglandin G/H synthase 1, sequence (P23219 whole entry): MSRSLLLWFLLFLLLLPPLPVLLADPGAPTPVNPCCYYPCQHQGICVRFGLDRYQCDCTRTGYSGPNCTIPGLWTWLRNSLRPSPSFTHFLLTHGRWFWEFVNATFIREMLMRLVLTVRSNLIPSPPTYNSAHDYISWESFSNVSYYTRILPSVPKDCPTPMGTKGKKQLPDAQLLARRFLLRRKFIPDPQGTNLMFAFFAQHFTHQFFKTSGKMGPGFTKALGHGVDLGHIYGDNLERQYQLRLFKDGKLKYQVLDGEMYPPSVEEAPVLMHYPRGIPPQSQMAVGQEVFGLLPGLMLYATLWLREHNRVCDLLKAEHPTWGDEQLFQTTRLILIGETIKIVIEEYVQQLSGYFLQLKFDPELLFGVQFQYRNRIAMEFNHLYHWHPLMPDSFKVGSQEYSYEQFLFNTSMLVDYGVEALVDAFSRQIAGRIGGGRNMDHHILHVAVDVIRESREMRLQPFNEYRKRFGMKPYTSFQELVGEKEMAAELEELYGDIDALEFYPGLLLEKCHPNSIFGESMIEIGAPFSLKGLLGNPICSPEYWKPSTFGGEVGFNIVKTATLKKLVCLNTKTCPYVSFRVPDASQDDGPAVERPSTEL

Regarding `Cc1ccc2c(c1)oc(=O)n2Cc1cn(-c2ccc(F)cc2)nn1`, the figures for the inhibition in vivo at 50 µmol/kg in data set [1] and in [7] were 80.6% and 81.4%, respectively. The Time is recorded as 3.36 min in data set [2], 3.24 min in data set [5] and 3.1 min in data set [8]. The Activity result in data set [3], in data set [4], in [10] and in [11] was “Non-toxic” throughout. Moreover, the half-maximal inhibitory concentration (IC50) in data set [6] was found to be 2.4 µM; in [9] it was 175 µM. The Ratio IC50 in data set [12] came to 72.8.

In the case of `O=c1oc2ccc(Cl)cc2n1Cc1cn(-c2ccc(Cl)cc2)nn1`, the inhibition in vivo at 50 µmol/kg amounted to 65.1% in data set [1] and 67.4% in data set [7]. Besides, the Activity result in data set [3], in [4], in [10] and in [11] was “Non-toxic” each time. Further, the values for the IC50 in [6] and in data set [9] were 2.7 µM and 111 µM, respectively. In data set [12], the Ratio IC50 turned out to be 41.2.

`CCOc1ccc(-n2cc(Cn3c(=O)oc4ccccc43)nn2)cc1`: the inhibition entry in data set [1] and in data set [7] was “Active” each time.

As to `Cc1ccc2c(c1)oc(=O)n2Cc1cn(-c2ccccc2Cl)nn1`, the results for the inhibition in vivo at 50 µmol/kg in [1] and in [7] were 72.9% and 71.8%, respectively. Besides, the Time in data set [2] came to 2.56 min; in data set [5], 2.44 min; in data set [8], 2.18 min. In addition, the Activity result in [3], in data set [4], in [10] and in data set [11] was “Non-toxic” in each case. The IC50 was 3.6 µM in data set [6] and 207 µM in data set [9]. The inhibition entry in data set [13] was “tde”. For the same compound, the Ratio IC50 in [12] turned out to be 57.6.

`O=c1oc2ccc(Cl)cc2n1Cc1cn(-c2ccccc2F)nn1`: the Time in data set [2] came to 2.64 min; in data set [5], 2.78 min; in data set [8], 2.88 min. For the same compound, the Activity result in data set [3], in data set [4], in data set [10] and in [11] was “Non-toxic” throughout. In addition, the IC50 in data set [6] stood at 3.1 µM; in data set [9], 138 µM. In data set [12], the Ratio IC50 worked out at 44.6.

Consider `COc1ccc(-n2cc(Cn3c(=O)oc4ccccc43)nn2)cc1`, for which the inhibition result in [1] and in data set [7] was “Active” each time.

As for `COc1ccc2c(c1)c(CC(=O)O)c(C)n2C(=O)c1ccc(Cl)cc1` [INDOMETHACIN], the values for the inhibition in vivo at 50 µmol/kg in [1], in [7] and in data set [15] were 82.2%, 79.1% and 44.7%, respectively. In addition, the Time in data set [2] was determined as 3.54 min; in data set [5], 3.68 min; in [8], 3.12 min. In data set [14], the “inhibition (INH)” value came to 64.01%. For the same compound, the Activity entry in [3], in data set [4], in data set [10] and in data set [11] was “Toxic” each time.

Turning to `Cc1ccc2oc(=O)n(Cc3cn(-c4ccc(Br)cc4)nn3)c2c1`, the inhibition in vivo at 50 µmol/kg in [1] was determined as 74.8%; in data set [7] it was 73.2%; in data set [15], 41.8%. The results for the Time in data set [2], in [5] and in data set [8] were 2.88 min, 2.74 min and 2.62 min, respectively. In data set [14], the “inhibition (INH)” value was found to be 50.95%. Further, the Activity entry in [3], in data set [4], in data set [10] and in [11] was “Non-toxic” each time. The IC50 turned out to be 2.78 µM in [6] and 188 µM in [9]. The inhibition entry in [13] was “tde”. Further, the Ratio IC50 in data set [12] is 67.7.

Regarding `Cc1ccc2c(c1)oc(=O)n2Cc1cn(-c2ccc(Cl)cc2)nn1`, the inhibition in vivo at 50 µmol/kg stood at 76.7% in [1] and 74% in data set [7]. Besides, the results for the Time in [2], in [5] and in data set [8] were 3.34 min, 3.22 min and 3.08 min, respectively. Moreover, the Activity result in data set [3], in data set [4], in data set [10] and in data set [11] was “Non-toxic” throughout. The values for the IC50 in data set [6] and in data set [9] were 5.6 µM and 389 µM, respectively. For the same compound, in data set [12], the Ratio IC50 stood at 69.5.

For `O=c1oc2ccccc2n1Cc1cn(-c2cccc([N+](=O)[O-])c2)nn1`, the inhibition result in data set [1] and in data set [7] was “inactive” throughout.

Consider `O=c1oc2ccccc2n1Cc1cn(-c2cccnc2)nn1`, for which the inhibition result in [1] and in data set [7] was “Active” each time.
